Test results as given in ChEMBL document CHEMBL1134091, “Aromatic inhibitors of dehydroquinate synthase: synthesis, evaluation and implications for gallic acid biosynthesis” (Bioorg Med Chem Lett, 2001).

B1: 3-dehydroquinate synthase (Escherichia coli K-12), P07639 (protein)
chain: MERIVVTLGERSYPITIASGLFNEPASFLPLKSGEQVMLVTNETLAPLYLDKVRGVLEQAGVNVDSVILPDGEQYKSLAVLDTVFTALLQKPHGRDTTLVALGGGVVGDLTGFAAASYQRGVRFIQVPTTLLSQVDSSVGGKTAVNHPLGKNMIGAFYQPASVVVDLDCLKTLPPRELASGLAEVIKYGIILDGAFFNWLEENLDALLRLDGPAMAYCIRRCCELKAEVVAADERETGLRALLNLGHTFGHAIEAEMGYGNWLHGEAVAAGMVMAARTSERLGQFSSAETQRIITLLKRAGLPVNGPREMSAQAYLPHMLRDKKVLAGEMRLILPLAIGKSEVRSGVSHELVLNAIADCQSA

Assays:
[1] = target: T1, 3-dehydroquinate synthase (Escherichia coli K-12, UniProt P07639); assay: Inhibition constant for binding to Co2+ form of 3-dehydroquinate synthase (DHQ) purified from Escherichia coli
T1 sequence (P07639 whole entry): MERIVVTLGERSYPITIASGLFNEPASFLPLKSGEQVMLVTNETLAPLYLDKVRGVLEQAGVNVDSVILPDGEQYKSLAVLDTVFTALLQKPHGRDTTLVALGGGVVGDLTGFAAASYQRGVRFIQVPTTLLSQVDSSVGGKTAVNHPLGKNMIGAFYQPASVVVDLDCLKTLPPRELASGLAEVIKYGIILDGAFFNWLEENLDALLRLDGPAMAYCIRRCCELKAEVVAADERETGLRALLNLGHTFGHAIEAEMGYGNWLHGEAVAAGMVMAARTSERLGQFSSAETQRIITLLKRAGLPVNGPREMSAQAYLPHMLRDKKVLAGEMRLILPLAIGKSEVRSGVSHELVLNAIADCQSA
In short: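 E. coli DHQ synthase, Co2+ form, purified with […] in all buffers from lysis onward. Assayed at rt in 50 mM MOPS pH 7.5 with […], 10 mM NAD+, 1 unit dehydroquinase, varied DAHP and inhibitor; 0.024 units enzyme added last. A234 increase followed. Ki from Dixon plots, or as half the I50 x-intercept at DAHP = Km ([…]).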

[2] = target: T1, 3-dehydroquinate synthase; assay: Inhibition constant for binding to Zn2+ form of 3-dehydroquinate synthase (DHQ) purified from Escherichia coli
In short: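 E. coli DHQ synthase, Zn2+ form, purified with 75 mM ZnSO4 replacing CoCl2 in all buffers. Assayed at rt in 50 mM MOPS pH 7.5 with […] mM NAD+, 1 unit dehydroquinase, varied DAHP and inhibitor; 0.024 units enzyme added last. A234 increase followed. Ki from Dixon plots, or as half the I50 x-intercept at DAHP = Km ([…]).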

[3] = substrate: Oc1ccccc1O; assay: Kinetics expressed as Michaelis-Menten constant against Zn2+ form of 3-dehydroquinate synthase purified from Escherichia coli
In short: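 Zn2+-form enzyme from E. coli, purified with ZnSO4 replacing CoCl2 in every buffer from cell lysis onward. Coupled assay in 50 mM MOPS pH 7.5 with ZnSO4, NAD+, dehydroquinase (1 unit) and varying DAHP substrate. Equilibrated at rt, then started with 0.024 units synthase. Absorbance increase at 234 nm monitored. Initial rates from linear least-squares fits.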

[4] = substrate: Oc1ccccc1O; assay: Kinetics expressed as Michaelis-Menten constant against Co2+ form of 3-dehydroquinate synthase purified from Escherichia coli
In short: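 Co2+-form enzyme from E. coli, with CoCl2 in all buffers from lysis through purification. Coupled assay in 50 mM MOPS pH 7.5 with CoCl2, NAD+, dehydroquinase (1 unit) and varying DAHP substrate. Equilibrated at rt, then started with 0.024 units synthase. Absorbance rise at 234 nm followed over time. Initial rates taken from linear least-squares fits of progress curves.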

| Molecule | Ki [1] | Ki [2] | Km [3] | Km [4] |
| --- | --- | --- | --- | --- |
| O=P(O)(O)CCc1cccc(O)c1O | 200 µM | 90 µM |  |  |
| Oc1ccccc1O [CATECHOL] | 880 µM | 630 µM |  |  |
| O=C(O)c1cc(O)c(O)c(CCP(=O)(O)O)c1 | 5 µM | 1.7 µM |  |  |
| O=C(O)c1cc(O)c(O)c(CP(=O)(O)O)c1 | 21 µM | 0.35 µM |  |  |
| O=C(O)c1ccc(O)c(O)c1 [PROTOCATECHUIC ACID] | 44 µM | 65 µM |  |  |
| B1 |  |  | 16 µM | 18 µM |
